S1P4 ag: agonists of human S1P4 receptor; O95977; S1P4-expressing cell line, agonist reporter assay; activation, % at 4.98 µM; 0.35% of 220,000 active; in the data active = activation above about 11%;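 also: 0% = DMSO vehicle and 100% = reference agonist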
L major viab: inhibitors of Leishmania major promastigote growth; 9% of 200,000 active; inhibition, % at 10 µM; AID 1063; Leishmania major promastigotes, resazurin fluorescence viability; in the data active = inhibition above about 50%;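 also: promastigotes grown with compound for 44 hours at 28 °C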
S1P3 antagonist: S1P3 (human) receptor antagonism | Q99500 | CHO S1P3 NFAT-BLA reporter, FRET fluorescence, antagonist mode | inhibition, % at 4.98 µM | 0.27% of 170,000 active | AID 485;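 active = inhibition above the plate cutoff, the mean inhibition of test wells on that plate plus 3 SD, cut at about 28% in these data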;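 also: cells challenged with S1P at its EC80 of 0.8 µM; blue over green emission ratio from cleaved BLA substrate after 4 h stimulation; 0% = S1P-stimulated wells and 100% = unstimulated DMSO-only wells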
S1P4 antagonist: human S1P4 receptor antagonism; O95977; S1P4-expressing cells, antagonist mode, reporter read-out; inhibition, % at 4.98 µM; 0.26% of 220,000 active; in the data active = inhibition above about 29%;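 also: 0% = wells stimulated with agonist and 100% = vehicle wells without agonist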
Mdm2 ligase inh: Mdm2 E3 ligase (human) inhibition | Q00987 | cell-based MDM2 ubiquitination luciferase reporter, 2 h; 0 = plate control, 100 = twice control, blank-subtracted | signal enhancement, % at 5 µM | 0.11% of 210,000 active | AID 1230;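 active = signal enhancement of 30% or more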;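 also: luminescence tracks abundance of the self-degrading MDM2-luciferase fusion protein; higher signal means inhibition of MDM2 E3 ligase activity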
Target sequence (Q00987 whole entry, looked up, the tested form may be a part): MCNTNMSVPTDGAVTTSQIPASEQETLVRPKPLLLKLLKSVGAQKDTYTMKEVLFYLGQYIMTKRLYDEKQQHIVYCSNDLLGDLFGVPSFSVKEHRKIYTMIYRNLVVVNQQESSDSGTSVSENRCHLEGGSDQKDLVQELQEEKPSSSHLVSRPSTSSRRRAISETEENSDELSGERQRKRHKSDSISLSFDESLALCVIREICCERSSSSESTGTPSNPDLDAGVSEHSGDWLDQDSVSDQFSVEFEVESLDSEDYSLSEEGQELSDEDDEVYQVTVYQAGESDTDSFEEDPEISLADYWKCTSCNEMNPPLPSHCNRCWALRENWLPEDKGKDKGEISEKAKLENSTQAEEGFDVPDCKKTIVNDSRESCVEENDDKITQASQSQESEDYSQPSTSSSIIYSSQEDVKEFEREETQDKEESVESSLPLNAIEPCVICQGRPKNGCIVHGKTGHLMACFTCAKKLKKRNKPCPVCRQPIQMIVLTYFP
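Test system: stable mammalian line carrying autodegrading MDM2–luciferase fusion reporter; quantity: 2000 cells in each well; times: 4 h cell settling then 2 h compound exposure, 37 °C; detection: luminescence with SteadyLite reagent, 15 min at room temperature; evaluation: percent signal gain over controls, blank-subtracted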
* marks the source's active call; other numbers are inactive results; . = no result shown. This excerpt belongs to a sample that is enriched for hits.

SMILES	S1P4 ag	L major viab	S1P3 antagonist	S1P4 antagonist	Mdm2 ligase inh
O=C(N/C(=C\c1ccc(Br)cc1)C(=O)N1CCCC1)c1cccs1	-1	16	-22	6	-11
CC(=O)Oc1ccc(-c2csc(Nc3ccc(S(N)(=O)=O)cc3)n2)cc1	0	55*	-9	5	1
O=C(C1CCC(Cn2c(=S)[nH]c3ccccc3c2=O)CC1)N1CCN(c2ccccc2)CC1 (stereo unspecified)	-2	99*	-17	-8	.
COC(=O)CC1(C(=O)OC)Oc2ccc(Br)cc2C(=O)N1c1cc(Cl)c(Cl)cc1Cl (stereo unspecified)	0	.	8	1	-10
Cc1nn(CCCC(=O)Nc2nccs2)c(C)c1[N+](=O)[O-]	2	3	11	-5	-4
O=C(c1ccccc1)[C@@H]1[C@@H](C(=O)c2ccc(F)cc2)[C@@]2(C(=O)Nc3ccccc32)[C@H]2c3ccccc3C=CN12	-2	74*	-5	0	-21
CCn1c(=O)c(C(=O)CN2CCOCC2)c(N)n(Cc2ccccc2)c1=O	-1	0	77*	11	-12
COc1ccccc1OCCCCCNCCO	0	0	16	-1	-3
CCCc1[nH]nc2c1C(c1ccccc1OCC)C(C#N)=C(N)O2 (stereo unspecified)	2	54*	14	-2	-7
C/C(Cl)=C\C[N+](C)(C)CC(=O)OCCc1ccccc1	1	.	4	1	-19
CCOC(=O)c1ccc(NC(=O)COc2ccc(CNC3CCCCC3)cc2OC)cc1	0	94*	-11	11	-8
COc1ccc(N(C(=O)Cc2cccs2)C(C(=O)NC2CCCCC2)c2cccn2C)cc1OC (stereo unspecified)	2	4	.	-5	-3
O=C(COC(=O)c1ccc(O)cc1)Nc1ccccc1-c1ccccc1	-1	57*	-1	-10	-1
CCOC(=O)c1c(C)n(-c2ccccc2)c2ccc(O)c(CN(C)C)c12	-3	94*	-11	-11	-15
CCOC(=O)c1ccc(N2C(=O)c3n[nH]c(C)c3C2c2cccnc2)cc1 (stereo unspecified)	2	42	-22	-39	-11
COc1cc(/C=C2/C(=N)N3OC(C)=CC3=NC2=O)ccc1OC(=O)c1ccco1	1	4	-2	-4	32*
COc1ccc(S(=O)(=O)N2CCN(C3CCCCCCC3)CC2)cc1	1	73*	8	-21	-9
Cc1ccc(/C=C2\S/C(=N/S(=O)(=O)c3cccs3)NC2=O)cc1	1	.	-16	-4	-9
c1ccc(Oc2cccc(CN3CCCCC3)c2)cc1	2	100*	.	-16	-11
CCN(CC(=O)Nc1ccc2c(c1)OCCO2)c1nc(-c2cccnc2)nc2ccccc12	0	53*	2	-7	-14
O=C(c1ccccc1)c1cccc(NC(=O)c2ccco2)c1	1	97*	8	-10	-7
Cc1ccccc1-c1nc(CN2CCC(C(=O)NC3CCN(Cc4ccccc4)CC3)CC2)c(C)o1	0	100*	-29	-20	.
O=C(N/C=C/n1cnc2cc(C(F)(F)F)ccc21)c1ccccc1	1	12	-6	16	7
COc1ccc(N(C(=O)c2ccc(F)cc2)C2=CC3CCC(C2)N3C)cc1 (stereo unspecified)	-3	-3	.	2	-17
COc1ccccc1N(C)S(=O)(=O)c1ccc(C(=O)NCc2ccc3c(c2)OCO3)cc1	0	99*	10	2	-8
SMILES	S1P4 ag	L major viab	S1P3 antagonist	S1P4 antagonist	Mdm2 ligase inh
CCc1c(C(C)O)oc2ccc3c(C)cc(=O)oc3c12 (stereo unspecified)	0	1	-19	-5	-25
Nc1ccc(OCc2ccccc2)cc1	0	1	-20	4	-3
O=C(O)C1CCN(C(=O)c2ccccc2Cl)CC1	1	-5	.	-28	-6
COCCn1c(-c2cccc([N+](=O)[O-])c2)nc2c1c(=O)[nH]c(=O)n2Cc1ccccc1	2	84*	-1	-9	-1
COC(=O)C1=C(CN2CCc3ccccc32)NC(=O)NC1c1cc(C)ccc1C (stereo unspecified)	1	70*	-31	-17	-13
CCOc1ccc(-n2ccnc2SCC(=O)NCc2ccc3c(c2)OCO3)cc1	1	4	-24	-9	4
CC(C)CCNc1nnnc2c1sc1nc(N3CCOCC3)c3c(c12)CC(C)(C)SC3	-1	57*	.	-4	-9
O=C(CN1C(=O)CCC1=O)NNc1ccc2ccccc2c1	-2	96*	-3	-19	-2
